# Data reported in article PMC3569009 (Journal of neurochemistry, 2012).
# Tests used:
# α2β4-nAChR = α2β4-nAChR (Homo sapiens, UniProt P30926+Q15822); test: two-electrode voltage clamp, Xenopus oocytes, peak inward current; assay type: cell-based
# Method in brief: (§1)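 Human α2 and β4 (plus β3 for trinary) subunit cRNAs, ~4 ng each at 1:1 or 1:1:1, are injected into stage VI oocytes. Two to 7 days later, oocytes are clamped at –70 mV in Ringer, pH 7.5.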
# α2β4β3-nAChR = α2β4β3-nAChR (Homo sapiens, UniProt P30926+Q15822); test: as above; assay type: cell-based
# Method in brief: as §1
# Sequence of α2β4β3-nAChR (Q15822 27-529): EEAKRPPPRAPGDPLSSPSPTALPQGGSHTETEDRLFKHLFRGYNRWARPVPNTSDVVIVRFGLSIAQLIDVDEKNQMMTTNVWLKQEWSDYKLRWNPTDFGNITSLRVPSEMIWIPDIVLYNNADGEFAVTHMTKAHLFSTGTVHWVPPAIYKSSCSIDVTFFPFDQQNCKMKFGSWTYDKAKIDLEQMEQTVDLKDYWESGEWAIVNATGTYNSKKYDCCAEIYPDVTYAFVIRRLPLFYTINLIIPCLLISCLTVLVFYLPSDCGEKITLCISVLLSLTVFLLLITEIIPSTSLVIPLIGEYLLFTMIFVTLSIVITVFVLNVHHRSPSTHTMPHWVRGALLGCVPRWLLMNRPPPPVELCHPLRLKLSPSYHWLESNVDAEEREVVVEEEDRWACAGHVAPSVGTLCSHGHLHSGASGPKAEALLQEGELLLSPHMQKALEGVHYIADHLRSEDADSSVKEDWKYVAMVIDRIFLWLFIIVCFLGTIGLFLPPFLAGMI
# Sequence of α2β4β3-nAChR (P30926 22-498): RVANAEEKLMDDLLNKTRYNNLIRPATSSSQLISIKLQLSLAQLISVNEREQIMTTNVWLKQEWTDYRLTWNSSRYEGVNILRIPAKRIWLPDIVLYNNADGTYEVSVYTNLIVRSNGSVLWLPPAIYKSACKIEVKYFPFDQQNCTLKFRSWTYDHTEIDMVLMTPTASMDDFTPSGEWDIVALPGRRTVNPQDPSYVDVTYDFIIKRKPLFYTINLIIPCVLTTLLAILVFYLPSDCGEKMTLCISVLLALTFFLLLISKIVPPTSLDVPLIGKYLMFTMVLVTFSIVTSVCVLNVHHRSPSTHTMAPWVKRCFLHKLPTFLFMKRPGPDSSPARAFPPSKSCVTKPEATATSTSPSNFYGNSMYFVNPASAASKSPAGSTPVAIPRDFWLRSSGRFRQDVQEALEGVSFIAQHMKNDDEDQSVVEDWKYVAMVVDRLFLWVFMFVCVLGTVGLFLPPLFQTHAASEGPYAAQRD
# Sequence of α2β4β3-nAChR (Q05901 22-458 partner): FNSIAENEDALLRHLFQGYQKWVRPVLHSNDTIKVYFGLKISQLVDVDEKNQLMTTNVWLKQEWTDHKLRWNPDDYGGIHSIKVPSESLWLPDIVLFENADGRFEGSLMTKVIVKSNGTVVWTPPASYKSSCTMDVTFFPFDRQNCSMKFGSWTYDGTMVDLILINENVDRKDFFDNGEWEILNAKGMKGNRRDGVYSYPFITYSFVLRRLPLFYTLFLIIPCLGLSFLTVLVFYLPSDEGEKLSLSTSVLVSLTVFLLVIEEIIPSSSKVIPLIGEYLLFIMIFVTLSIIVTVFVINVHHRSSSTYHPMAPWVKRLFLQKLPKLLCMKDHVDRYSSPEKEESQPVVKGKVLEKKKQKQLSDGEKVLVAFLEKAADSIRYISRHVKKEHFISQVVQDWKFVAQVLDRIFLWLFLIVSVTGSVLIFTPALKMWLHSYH
# Sequence of α2β4-nAChR (Q15822 27-529): as the sequence (Q15822 27-529) above
# Sequence of α2β4-nAChR (P30926 22-498): as the sequence (P30926 22-498) above
structure (smiles),measurement,setting,value
CN1CCC[C@H]1c1cccnc1 [nicotine],EC50,α2β4-nAChR,8.6 µM
same,EC50,α2β4β3-nAChR,7.3 µM
